Screening results: PubChem BioAssay, SRMLSC
PTEN del growth: suppresses growth of cells with PTEN deletion; HCT116 PTEN-null viability, CellTiter-Glo, 60 h; hits give low values; viability, % at 10 µM; actives 1.2% (n = 140,000); AID 827;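 active means viability at or below a set limit, 4 SD under the median of all tested compounds, cut at about 3.7% in these data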;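 further: PTEN knockout HCT116 line with beta catenin targeted HCT116 as companion control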
Lung fibro prol: blocks proliferation of human lung fibroblasts; LL 47 human lung fibroblast viability, ATP luminescence; hits give low values; viability, % at 10 µM; actives 1.1% (n = 85,000); AID 719;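 active means viability at or below 50% in the single dose screen; inactive means viability above 50%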;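 further: compound exposure lasted 72 h before the ATP readout; 100% = median luminescence of untreated cell-only wells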
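test system = LL 47 human lung fibroblasts | amount = 1,150 fibroblasts seeded per well | medium = 15% FBS in IMEM | times = overnight cell rest, 72 h compound treatment at 37 °C | measured by = CellTiter-Glo luminescence measuring cellular ATP | read-out = viability percentage against median untreated-cell control | benchmarks = cell-only wells, no compound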
bCat KO growth: beta-catenin-lacking colon tumor cell growth suppression; viability, % at 10 µM; HCT116 beta-catenin knockout viability, CellTiter-Glo, 60 h; hits give low values; AID 818; actives 1.5% (n = 140,000);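 active means viability at or under a set limit, the compound median less 4 SD, cut at about 6% in these data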;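 further: 0% = Hyamine 1622 control at 20 µM and 100% = untreated cell control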
HUVEC prolif 384: inhibitors of human endothelial cell proliferation | HUVEC proliferation, CellTiter-Glo luminescence, 72 h; hits give low values | viability, % at 10 µM (by protocol) | actives 1.1% (n = 86,000) | AID 648;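 active means viability at or below 30%; inactive means viability above 30%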;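 further: 100% = median luminescence of DMSO-only cell control wells on each plate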
H69AR inhibit: blocks growth of human H69AR lung tumor cells; viability, % at 10 µM; AID 598; actives 6% (n = 85,000); H69AR lung tumor viability, ATP luminescence, 72 h; hits give low values;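 active means viability at or below 40%; inactive means viability above 40%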;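 further: multidrug resistant small cell line overexpressing MRP-1 efflux transporter; 100% = mean luminescence of untreated control wells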
* marks the source's active call; other numbers are inactive results; . = not tested or not shown. The entries come from a sample that favours hits as a whole.

SMILES	PTEN del growth	Lung fibro prol	bCat KO growth	HUVEC prolif 384	H69AR inhibit
CCOC(=O)/C=C/C(=O)Nc1ccccc1-c1ccccc1NC(=O)/C=C/C(=O)OCC	2.0*	.	3.9*	.	.
N#Cc1c(NC(=O)c2cc(C3CC3)on2)sc2c1CCC2	36	99	37	61	33*
CC1CCc2ccc(F)cc2N1S(=O)(=O)c1cccs1 (centres undefined)	46	89	44	83	27*
CCCn1c(NC(=O)c2ccc(C)cc2)nc2ccccc21	37	67	26	87	52
CS(=O)(=O)N(Cc1ccc(C(=O)Nc2ccccc2Sc2ccccc2)cc1)c1ccccc1	95	.	84	.	.
Cc1ccccc1S(=O)(=O)Cc1ccc(C(=O)N2CCN(c3ncccn3)CC2)o1	94	99	95	93	77
O=C(Nc1cccc(C(F)(F)F)c1)N1CCN(C(=O)Nc2cccc(C(F)(F)F)c2)CC1	94	.	96	.	.
COc1cc(C(=O)Nc2ccc(-c3nc4cc(C)ccc4o3)c(O)c2)cc(OC)c1OC	11	85	13	80	24*
CCCCCSc1nc(N2CCOCC2)c2c(c1C#N)CC(C)(C)OC2	69	83	80	91	33*
Cc1cc(Cl)ccc1OCCCC(N)=O	103	42*	97	86	111
C=CCNC(=O)NC(=O)COC(=O)/C(C#N)=C/c1cc(C)n(CCC(C)C)c1C	96	100	90	82	91
Cc1ccc2c(c1)-c1c(ssc1=S)C(C)(C)N2C(=O)CSc1nncn1C	63	92	67	89	79
COc1cccc(OCC(=O)NN=C2c3ccccc3-c3ccccc32)c1	13	.	29	.	.
O=C(CSc1nnc(-c2cccs2)n1-c1ccccc1)N1CCc2ccccc21	.	.	.	95	16*
CCOc1cccc2sc(NC(=O)c3ccc(Br)s3)nc12	59	97	58	86	30*
Cc1nn(C)c(C)c1NC(=O)CSc1nc(C2CC2)nc2c1cnn2-c1ccccc1	1.2*	43*	1.3*	96	79
O=C1C=C(c2cccs2)C[C@H](c2ccccc2)[C@H]1n1nnc([N+](=O)[O-])n1	4	.	4.9*	.	.
NS(=O)(=O)c1ccc(CCNc2nc(CN3CCOCC3)nc3sc4c(c23)CCC4)cc1	.	97	.	85	16*
Cc1ccc(NC2=C(NCCO)C(=O)c3ccccc3C2=O)cc1	62	.	61	.	.
Nc1c(C(=O)Nc2ccc3c(c2)OCCO3)nnn1CCc1ccccc1	30	41*	40	63	37*
Cn1cc(SCC(=O)Nc2nc3ccccc3s2)c2ccccc21	76	97	85	10*	71
Cc1c(C(=O)NCc2ccccc2Cl)oc2c1C(=O)CCC2	90	103	98	86	88
COc1ccc(C2=CC(=O)OC(C)(c3ccccc3)O2)cc1 (centres undefined)	64	.	71	.	.
O=C(N/N=C\c1ccc(CNS(=O)(=O)c2ccccc2)o1)C(=O)Nc1ccc(F)cc1	86	.	81	.	.
Cc1cc(NC(=O)C23CCC(C)(C(=O)O2)C3(C)C)no1 (centres undefined)	98	98	101	105	73
SMILES	PTEN del growth	Lung fibro prol	bCat KO growth	HUVEC prolif 384	H69AR inhibit
COc1cc2cc(CN(CCc3ccccc3C)C(=S)NCCCN(C)C)c(=O)[nH]c2cc1OC	1.8*	.	2.2*	.	.
CCCCSc1nc(C)cc(SCC(=O)N/N=C/c2cccc(OC)c2O)n1	4	.	5.3*	.	.
CCN1CCN(C(=S)Nc2ccc3nc(N4CCN(C)CC4)cc(C)c3c2)CC1	72	.	69	.	.
COc1ccc2[nH]c(=O)c(CN(Cc3nnnn3Cc3ccco3)C3CCCCC3)cc2c1	67	97	76	69	38*
Cc1ccccc1NS(=O)(=O)c1ccc(N2CCCC2=O)cc1	28	49*	18	63	26*
Cc1cc2c(N3CCCCC3C)ncnc2s1 (centres undefined)	82	94	77	102	37*
C=CCn1c(SCC(=O)Nc2cc(C)c(Cl)cc2OC)nnc1-c1ccco1	73	90	81	116	78
O=c1oc2ccccc2cc1-c1nnc(NCc2ccco2)s1	35	91	58	71	32*
N#C[C@H]1[C@H](c2ccccc2)[C@](C#N)(C(=O)c2ccccc2)[C@@H]2C=Cc3ccccc3N21	3.3*	.	5.3*	.	.
CC1CCN(C(=O)CCCNC(=O)Cn2cnc3sc4c(c3c2=O)CCCC4)CC1	85	97	99	96	86
COc1cccc(/C=N/n2c(SC)nnc2-c2ccccc2)c1O	31	89	39	51	23*
CCOc1ccc(-n2c(SCC(=O)Nc3cc(C)on3)nnc2-c2c[nH]c3ccccc23)cc1	86	90	91	59	27*
C(=N\n1cnnc1)/c1cn(Cc2ccccc2)c2ccccc12	80	77	80	48	75
COCCn1c(-c2ccc(-c3ccccc3Cl)o2)nc2c1c(=O)[nH]c(=O)n2CC(C)C	61	60	62	37	18*
Cc1cc(C)n2nc(C(=O)OCCOc3ccc(Br)cc3)nc2n1	94	95	94	86	99
CCOC(=O)c1sc(Nc2nc3c(OC)cccc3s2)nc1C	27	.	29	.	.
COc1cc(/C=C2\C(=O)N(CCC#N)N=C2C)c(Br)cc1OC(C)C	77	85	84	69	16*
O=c1[nH]c(SCc2n[nH]c(=S)n2-c2ccccc2)nc2sc3c(c12)CCC3	93	99	90	94	92
CN(C)C(=O)CSc1cccc2cccnc12	6	40*	4.3*	72	0.6*
CCOC(=O)c1cnc(-n2nc(C)cc2C)nc1NNc1cc(-c2ccccc2)nc(C)n1	7	.	3.8*	.	.
COc1cccc(N2CC(O)=C(c3nc4ccccc4c(=O)[nH]3)C2=N)c1	17	66	18	62	29*
CC(C)(C)NCc1cc2ccccc2[nH]c1=O	96	107	96	92	99
COCc1cc(=O)n2[nH]c(-c3ccc(C)cc3)cc2n1	91	91	89	86	88
CCCC(=Nc1ccc(N)cc1)C1=C(O)C(C(=O)OC)C(C)(C)CC1=O (centres undefined)	96	100	104	88	20*
Cc1ccc(S(=O)(=O)Cn2nnnc2C(C(C)C)N2CCc3ccccc3C2)cc1 (centres undefined)	94	99	81	97	92
SMILES	PTEN del growth	Lung fibro prol	bCat KO growth	HUVEC prolif 384	H69AR inhibit
COC(=O)/C=c1/s/c(=C(\C#N)C(=O)NCc2ccco2)n(-c2ccc(C)cc2)c1=O	96	104	89	96	100
Cc1cc(C)c(C#N)c(N2CCSCC2)n1	108	92	91	92	96
Cc1ccccc1Cn1ccc(NC(=O)c2nn(C)cc2[N+](=O)[O-])n1	2.1*	.	3.8*	.	.
CN(C)S(=O)(=O)c1cc(C(=O)NCCCn2ccc3ccccc32)ccc1Cl	73	86	86	93	74
Fc1cccc2sc(Nc3nnc(-c4ccco4)o3)nc12	19	65	19	57	37*
COc1ccc(N(C(C)C(=O)N/N=C/c2ccc(OC(C)C)cc2)S(C)(=O)=O)cc1 (centres undefined)	103	.	96	.	.
O=C(Nc1ccc(Br)cc1)C1CCCN1S(=O)(=O)c1cccs1 (centres undefined)	29	93	14	84	90
